Assay results taken from article PMC11795718 (Angewandte Chemie (International Ed. in English), 2024).

Tests used:
h-15-LOX-1 = biological target: T1, h-15-LOX-1 (Homo sapiens, UniProt P16050); assay: Michaelis-Menten / Lineweaver-Burk kinetics; format: biochemical
T1 sequence (P16050 1-662): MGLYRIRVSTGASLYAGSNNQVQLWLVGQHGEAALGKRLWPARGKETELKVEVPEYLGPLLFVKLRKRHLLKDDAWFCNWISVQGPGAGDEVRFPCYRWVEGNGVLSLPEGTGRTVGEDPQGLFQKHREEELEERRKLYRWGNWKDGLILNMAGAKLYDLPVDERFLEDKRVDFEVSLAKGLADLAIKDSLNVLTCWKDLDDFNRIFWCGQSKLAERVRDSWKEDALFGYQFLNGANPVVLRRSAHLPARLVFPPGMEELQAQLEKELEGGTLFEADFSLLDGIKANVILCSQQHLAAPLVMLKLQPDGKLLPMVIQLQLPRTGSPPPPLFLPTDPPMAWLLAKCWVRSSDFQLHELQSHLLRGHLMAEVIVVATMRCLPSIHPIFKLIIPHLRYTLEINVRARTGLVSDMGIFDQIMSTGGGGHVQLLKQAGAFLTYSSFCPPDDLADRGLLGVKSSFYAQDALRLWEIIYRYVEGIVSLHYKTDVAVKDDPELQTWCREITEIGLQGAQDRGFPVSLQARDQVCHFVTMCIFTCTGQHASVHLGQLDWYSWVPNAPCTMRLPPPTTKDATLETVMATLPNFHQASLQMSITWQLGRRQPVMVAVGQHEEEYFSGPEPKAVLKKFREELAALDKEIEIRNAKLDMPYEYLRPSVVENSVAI

[1] = system: 15‐LOX‐1 in RAW 264.7 cells; assay: cell-based competition assay; set-up: species or system murine; conditions: for competition with BAM10 labelling, 10-fold competitor: 5 μM BAM10, competitor 10-fold (50 μM); for competition with BAM10 labelling, equimolar competitor: 5 μM BAM10, equimolar concentration of competitor
soybean LOX = soybean LOX inhibition; format: biochemical; conditions: selectivity
C. elegans = assay: growth and imaging of BAM10-treated C. elegans; format: in vivo, Caenorhabditis elegans; conditions: 5 μM BAM10, competitor 50 μM, co-treated plates
purified 15‐LOX‐1 [2] = biological target: T2, purified 15‐LOX‐1 (Homo sapiens, UniProt P16050); assay: MS-based proteomics of covalent modification; format: binding; conditions: adduct after preincubation with purified 15-LOX-1
T2 sequence (P16050 1-662): T1 sequence (P16050 1-662)

purified 15‐LOX‐1 [3] = biological target: T2, purified 15‐LOX‐1; assay: fluorescence labeling of recombinant purified 15-LOX-1; format: binding; conditions: applied prior to the probe BAM10
How it was run: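 Recombinant purified human 15‑LOX‑1 was incubated briefly with the fluorescent probe, then acetone‑precipitated, leaving excess probe in the supernatant; fluorescence of the labelled protein was read. For the dot‑blot, enzyme with or without pre‑incubation with a reference inhibitor was probe‑treated; controls lacked enzyme. Duplicates (n=2).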

RAW 264.7 cells = assay: imaging-based cell permeability and retention assay; set-up: species or system murine; conditions: live RAW 264.7 cells, timeframe of the experiment
How it was run: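 Live RAW 264.7 cells were treated in situ on the confocal microscope with the fluorescein‑tagged probe at room temperature. Images were recorded immediately and continuously to follow cellular uptake over time.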

CC#CCC#CCCCC=O [BAM1]
type of inhibition (Lineweaver–Burk plots) (h-15-LOX-1): noncompetitive inhibition

CC#CCC#CCCCC=NNc1ccccc1 [BAM3]
competition with BAM10 labelling, 10-fold competitor [1]: reduction of BAM10 fluorescence intensity | competition with BAM10 labelling, equimolar competitor [1]: not significant | difference in inhibitory potency in favor of human 15-LOX-1 over soybean LOX (soybean LOX): 4 fold | competition with BAM10 fluorescence in the pharynx (C. elegans): reduced BAM10 fluorescence intensity | mass increase of tryptic peptide [YTLEINVRAR] (amino acids 395–404) (purified 15‐LOX‐1 [2]): 230 Da

CCCCNC(=O)c1cc(-c2ccccc2)sc1N [ThioLox, reference compound]
competition with BAM10 labelling, 10-fold competitor [1]: decreased almost to background levels | competition with BAM10 labelling, equimolar competitor [1]: not significant | effect on BAM10 labeling of the enzyme (dot-blot) (purified 15‐LOX‐1 [3]): reduced labeling of the enzyme | competition with BAM10 fluorescence in the pharynx (C. elegans): reduced BAM10 fluorescence intensity

O=C1OC2(c3ccc(O)cc3Oc3cc(O)ccc32)c2ccccc21 [fluorescein]
cell permeability (RAW 264.7 cells): impermeable
